A word on the Ki: it is a measure of affinity in units of concentration, obtained from inhibition or displacement.

Active and inactive are the calls of the source. No cut-off for these calls is given here. Some results are limits rather than exact numbers.

This passage reports Ki and pD2 results from ChEMBL document CHEMBL1136924 (J Med Chem, 2009).

In one experiment the target is D(1A) dopamine receptor (Rattus norvegicus, UniProt P18901). The experiment in a line: Displacement of [3H]SCH-23390 from dopamine D1 receptor in rat striatum.
Chain of D(1A) dopamine receptor (P18901 whole entry): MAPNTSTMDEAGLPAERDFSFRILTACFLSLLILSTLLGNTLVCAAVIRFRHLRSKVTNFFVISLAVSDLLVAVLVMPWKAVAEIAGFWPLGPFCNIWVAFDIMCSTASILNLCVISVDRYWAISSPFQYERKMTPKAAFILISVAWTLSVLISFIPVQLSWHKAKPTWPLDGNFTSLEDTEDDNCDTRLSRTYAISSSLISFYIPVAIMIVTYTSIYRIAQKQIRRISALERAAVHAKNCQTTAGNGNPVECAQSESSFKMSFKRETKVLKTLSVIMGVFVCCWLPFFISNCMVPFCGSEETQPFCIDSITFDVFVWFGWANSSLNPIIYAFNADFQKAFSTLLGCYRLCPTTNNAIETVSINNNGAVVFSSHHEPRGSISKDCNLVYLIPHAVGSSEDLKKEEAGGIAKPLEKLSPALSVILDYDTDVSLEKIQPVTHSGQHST
The target in the next experiment is D(2) dopamine receptor (Rattus norvegicus, UniProt P61169). The experiment in a line: Displacement of [3H]spiperone from dopamine D2 receptor in rat striatum. (In a radioligand displacement assay an active substance lowers the binding of a labelled ligand.)
Chain of D(2) dopamine receptor (P61169 whole entry): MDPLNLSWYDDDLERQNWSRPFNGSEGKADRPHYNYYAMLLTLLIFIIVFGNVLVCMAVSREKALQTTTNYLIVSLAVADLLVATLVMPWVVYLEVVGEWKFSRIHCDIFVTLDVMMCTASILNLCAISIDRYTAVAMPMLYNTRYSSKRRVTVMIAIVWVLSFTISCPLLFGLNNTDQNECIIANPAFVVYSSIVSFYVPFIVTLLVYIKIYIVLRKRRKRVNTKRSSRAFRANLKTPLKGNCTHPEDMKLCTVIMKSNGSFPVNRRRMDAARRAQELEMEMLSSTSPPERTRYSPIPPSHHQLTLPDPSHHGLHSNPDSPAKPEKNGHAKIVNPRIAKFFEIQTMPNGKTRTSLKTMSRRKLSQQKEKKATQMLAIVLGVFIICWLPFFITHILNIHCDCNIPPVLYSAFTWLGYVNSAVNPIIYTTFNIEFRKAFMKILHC
In experiment [1] the target is 5-hydroxytryptamine receptor 2A (Rattus norvegicus, UniProt P14842). Nature of the experiment: Displacement of [3H]ketanserin from 5HT2A receptor in rat cortex.
Chain of 5-hydroxytryptamine receptor 2A (P14842 whole entry): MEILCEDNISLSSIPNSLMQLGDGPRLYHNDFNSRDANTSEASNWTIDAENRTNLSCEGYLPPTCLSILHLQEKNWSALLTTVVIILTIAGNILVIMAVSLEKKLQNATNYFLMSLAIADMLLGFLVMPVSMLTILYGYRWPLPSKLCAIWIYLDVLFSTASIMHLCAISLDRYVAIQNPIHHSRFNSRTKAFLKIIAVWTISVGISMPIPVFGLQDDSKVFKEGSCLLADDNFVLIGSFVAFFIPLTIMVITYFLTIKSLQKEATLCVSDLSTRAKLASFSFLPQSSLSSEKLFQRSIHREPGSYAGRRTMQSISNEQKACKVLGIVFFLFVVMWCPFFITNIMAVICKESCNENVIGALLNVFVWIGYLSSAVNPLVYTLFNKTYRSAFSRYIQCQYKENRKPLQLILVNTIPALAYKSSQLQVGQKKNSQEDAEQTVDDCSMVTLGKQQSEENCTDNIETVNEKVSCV
The target of experiment [2] is T1, 5-hydroxytryptamine receptor 3A (Cavia porcellus) (UniProt O70212).
T1 sequence (whole entry): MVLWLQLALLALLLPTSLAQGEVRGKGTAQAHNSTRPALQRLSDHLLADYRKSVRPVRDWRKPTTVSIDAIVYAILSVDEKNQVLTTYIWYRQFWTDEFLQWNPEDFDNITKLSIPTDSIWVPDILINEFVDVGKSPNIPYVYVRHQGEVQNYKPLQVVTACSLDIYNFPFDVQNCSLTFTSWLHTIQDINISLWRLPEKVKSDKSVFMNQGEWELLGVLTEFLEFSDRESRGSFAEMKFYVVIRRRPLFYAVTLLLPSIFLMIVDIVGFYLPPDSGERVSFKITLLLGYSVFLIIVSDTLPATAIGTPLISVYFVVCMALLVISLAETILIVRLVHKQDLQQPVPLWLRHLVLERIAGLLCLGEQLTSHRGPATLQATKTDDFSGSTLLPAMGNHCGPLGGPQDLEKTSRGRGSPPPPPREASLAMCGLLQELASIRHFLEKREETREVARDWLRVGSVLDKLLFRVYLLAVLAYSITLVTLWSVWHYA
Nature of the experiment: Agonist activity at 5HT3 receptor in guinea pig thoracic aorta assessed as positive contractility potency at 100 uM. The format is functional, tissue-based. The method in brief:
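Guinea pig aortic helicoidal strips in PSS at 35 °C, aerated, under 1 g resting force, washed every 20 min for 1 h. Compounds added cumulatively 0.1-100 µM (DMSO vehicle); isometric contraction recorded.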

Experiment [3] deals with 5-hydroxytryptamine receptor 4 (Cavia porcellus, UniProt O70528). Nature of the experiment: Displacement of [3H]GR-113808 from 5HT4 receptor in guinea pig striatum.
Chain of 5-hydroxytryptamine receptor 4 (O70528 whole entry): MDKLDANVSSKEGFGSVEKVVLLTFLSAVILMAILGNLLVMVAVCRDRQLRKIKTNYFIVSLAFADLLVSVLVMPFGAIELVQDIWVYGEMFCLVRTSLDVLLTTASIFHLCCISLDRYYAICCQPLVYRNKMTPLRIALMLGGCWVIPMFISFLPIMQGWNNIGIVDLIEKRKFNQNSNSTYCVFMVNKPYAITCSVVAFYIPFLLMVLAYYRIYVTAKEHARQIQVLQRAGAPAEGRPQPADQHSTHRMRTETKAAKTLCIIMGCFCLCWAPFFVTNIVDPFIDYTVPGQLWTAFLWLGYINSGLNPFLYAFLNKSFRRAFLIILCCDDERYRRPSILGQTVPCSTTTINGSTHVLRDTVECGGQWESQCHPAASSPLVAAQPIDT
Experiment [4] addresses Muscarinic acetylcholine receptor. Nature of the experiment: Displacement of [3H]QNB from muscarinic receptor in rat cortex.
Experiment [5] has as its target T2, 5-hydroxytryptamine receptor 1A (Rattus norvegicus, UniProt P19327).
T2 sequence (P19327 whole entry): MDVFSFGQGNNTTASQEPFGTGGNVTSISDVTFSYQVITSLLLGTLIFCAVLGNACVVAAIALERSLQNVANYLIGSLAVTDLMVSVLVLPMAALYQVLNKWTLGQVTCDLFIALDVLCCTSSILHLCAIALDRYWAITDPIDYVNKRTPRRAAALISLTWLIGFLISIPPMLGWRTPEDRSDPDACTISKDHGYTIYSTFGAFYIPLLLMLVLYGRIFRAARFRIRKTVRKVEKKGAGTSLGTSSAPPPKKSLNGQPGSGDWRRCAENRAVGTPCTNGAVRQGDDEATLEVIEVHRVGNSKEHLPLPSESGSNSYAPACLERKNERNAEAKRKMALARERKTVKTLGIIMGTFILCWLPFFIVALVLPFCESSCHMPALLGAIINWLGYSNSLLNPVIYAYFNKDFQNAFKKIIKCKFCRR
The experiment in a line: Displacement of [3H]8-OHDPAT from 5HT1A receptor in rat hippocampus. The format is tissue-based.

In experiment [6] the target is T3, Adrenergic receptor alpha-1 (Rattus norvegicus, UniProt P15823+P23944+P43140).
T3 sequence (P15823 whole entry): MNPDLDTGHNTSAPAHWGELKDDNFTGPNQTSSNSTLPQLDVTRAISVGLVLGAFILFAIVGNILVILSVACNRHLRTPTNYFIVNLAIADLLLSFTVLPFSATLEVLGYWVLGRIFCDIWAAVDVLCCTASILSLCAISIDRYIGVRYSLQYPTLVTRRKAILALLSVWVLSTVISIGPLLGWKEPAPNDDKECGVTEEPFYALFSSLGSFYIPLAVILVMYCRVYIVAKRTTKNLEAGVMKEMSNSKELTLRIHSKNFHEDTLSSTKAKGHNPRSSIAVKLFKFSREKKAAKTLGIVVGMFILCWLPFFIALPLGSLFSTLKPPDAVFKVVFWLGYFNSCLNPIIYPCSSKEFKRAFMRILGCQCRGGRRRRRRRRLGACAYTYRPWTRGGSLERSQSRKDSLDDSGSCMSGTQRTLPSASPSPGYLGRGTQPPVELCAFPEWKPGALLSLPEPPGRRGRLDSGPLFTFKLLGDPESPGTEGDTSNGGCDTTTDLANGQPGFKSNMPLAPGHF
T3 sequence (P23944 whole entry): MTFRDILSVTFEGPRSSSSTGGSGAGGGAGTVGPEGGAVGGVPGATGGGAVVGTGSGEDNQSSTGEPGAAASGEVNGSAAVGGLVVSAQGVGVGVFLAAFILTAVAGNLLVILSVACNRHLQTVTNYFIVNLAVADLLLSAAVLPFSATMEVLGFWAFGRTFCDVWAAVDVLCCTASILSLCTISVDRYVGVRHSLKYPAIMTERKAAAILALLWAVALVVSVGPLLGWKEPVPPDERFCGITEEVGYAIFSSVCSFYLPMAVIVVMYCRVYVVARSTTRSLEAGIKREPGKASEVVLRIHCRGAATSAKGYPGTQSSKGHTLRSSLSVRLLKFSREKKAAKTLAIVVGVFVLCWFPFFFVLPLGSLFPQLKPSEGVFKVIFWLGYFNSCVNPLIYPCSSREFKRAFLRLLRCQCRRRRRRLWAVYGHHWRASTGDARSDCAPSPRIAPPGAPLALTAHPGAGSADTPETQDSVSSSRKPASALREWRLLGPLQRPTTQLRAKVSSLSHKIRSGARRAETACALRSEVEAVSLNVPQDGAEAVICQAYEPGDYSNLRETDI
T3 sequence (P43140 whole entry): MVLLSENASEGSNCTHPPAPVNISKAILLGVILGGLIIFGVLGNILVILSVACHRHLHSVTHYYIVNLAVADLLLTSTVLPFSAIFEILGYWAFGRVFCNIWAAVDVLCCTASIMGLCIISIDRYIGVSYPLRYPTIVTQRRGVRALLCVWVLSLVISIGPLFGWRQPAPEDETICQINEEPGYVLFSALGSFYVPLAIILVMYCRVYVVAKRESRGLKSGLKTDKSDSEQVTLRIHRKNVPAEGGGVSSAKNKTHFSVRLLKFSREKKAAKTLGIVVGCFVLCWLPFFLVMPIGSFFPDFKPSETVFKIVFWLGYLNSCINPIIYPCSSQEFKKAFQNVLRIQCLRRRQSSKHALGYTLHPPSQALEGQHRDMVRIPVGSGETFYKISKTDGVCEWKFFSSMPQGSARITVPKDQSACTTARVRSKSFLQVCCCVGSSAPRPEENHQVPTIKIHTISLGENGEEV
The experiment in a line: Displacement of [3H]prazosin from adrenergic alpha1 receptor in rat cortex.

As to `N/C(CN1CCN(c2nc3cc(F)ccc3n3cccc23)CC1)=N\O`, the Ki (on D(1A) dopamine receptor; at D(2) dopamine receptor; in experiment [1]; in experiment [3]; in experiment [4]; in experiment [5]) was more than 10 µM each time. In experiment [6], the inhibitory constant (Ki) was more than 10 µM. Moreover, the pD2 entry in experiment [2] is “inactive”.

For the compound `N[C@@H](CN1CCN(c2nc3cc(F)ccc3n3cccc23)CC1)C(=O)O`, the inhibitory constant (Ki) at D(1A) dopamine receptor was more than 10 µM; at D(2) dopamine receptor, more than 10 µM; in experiment [1], 5.69 µM; in experiment [3] it was more than 10 µM; in experiment [4], more than 10 µM; in experiment [5] it was 0.446 µM. Also, in experiment [6], the inhibition constant (Ki) was more than 10 µM. Moreover, the pD2 result in experiment [2] is “inactive”.
